Test results from ChEMBL document CHEMBL4513216, “Probing the Open Global Health Chemical Diversity Library for Multistage-Active Starting Points for Next-Generation Antimalarials” (ACS Infect Dis, 2020).

Assay: Toxicity liver stage against HepG2, at 10uM
Type: cell-based
Design: test concentration 10 uM, cell line HepG2-A16-CD81EGFP
Conditions: human, HepG2-A16-CD81EGFP cells; read-out: INHIBITION
Summary of the method: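 Uninfected HepG2-A16-CD81EGFP cells, 3 × 10^3 per well, 1536-well, plated on prespotted compound at 10 μM final, parasite-free screening media added to match infected plates; puromycin 10 μM positive, DMSO 0.5% negative; run in parallel with 48 h PbLuc assay at 37 °C, 5% CO2; viability by CellTiter-Glo luminescence, normalized to controls.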

| Structure (SMILES) | cytotoxicity at 10 µM [%] |
| --- | --- |
| CCc1c(C)nc(SCc2ccccn2)[nH]c1=O | 9.56 |
| CCOc1ccc(NC(=O)c2cnc(N3CCCC3)nc2C)cc1 | -7.81 |
| COc1ccc(CN2CCCC2c2cccc(F)c2)c(OC)c1OC (stereo not drawn) | 3.48 |
| COc1ccc(Cl)cc1NCc1nc2[nH]c(C)c(C)c(=O)n2n1 | 0.308 |
| Cc1nc2oc(C(=O)N3CCCC3)c(N)c2c2c1CCCC2 | -6.95 |
| CS(=O)(=O)NCC(Cc1cccc(F)c1)N1CCNC1=O (stereo not drawn) | -2.91 |
| O=S(=O)(Nc1cnc(N2CCCC2)nc1)c1ccc(F)cc1F | -14.4 |
| Cn1cnc(S(=O)(=O)NCC2(O)CCc3ccccc3C2)c1 (stereo not drawn) | -4.2 |
| Cn1nc(CNC(=O)c2cccc(C(F)(F)F)c2)c2c1CCOC2 | 4.07 |
| Cn1cnnc1S(=O)(=O)C1CCN(S(=O)(=O)c2ccccc2F)CC1 | -2.08 |
| CC1CC2(CCN(C(=O)c3csnn3)CC2)c2ccccc21 (stereo not drawn) | -137 |
| c1ccc(NC[C@@H]2CCC[C@@H]3CN(Cc4csnn4)C[C@@H]32)nc1 | -114 |
| COCC(C)NC(=O)c1cn(C(C)(C)C)c2ncccc12 (stereo not drawn) | 2.69 |
| CSCCC(CO)NC(=O)c1sc(-c2ccccc2Cl)nc1C (stereo not drawn) | 1.11 |
| O=C(Cn1ccc2ccccc21)NCc1ccc(C(=O)O)cc1 | -6.13 |
| COCCO[C@@H]1C[C@H]2CN(C(=O)c3cnccn3)CCN2C1 | -8.58 |
| CC(=O)Nc1ncc(S(=O)(=O)Nc2ccccc2F)s1 | 14.4 |
| Cc1ccc(Cl)cc1N1CCN(CC(=O)NCc2ccco2)CC1 | 1.67 |
| CN(C)CCCNC(=O)c1nnsc1-c1ccccc1 | 5.75 |
| CCn1cc(NC(=O)C(C)n2ncc(Cl)c2C)c(C(=O)NC)n1 (stereo not drawn) | 9.51 |
| O=C1CC(c2ccc(F)cc2)c2snc(C(=O)O)c2N1 (stereo not drawn) | 0.833 |
| COc1ccc(C2=NOC(C#N)C2)cc1 (stereo not drawn) | -11.2 |
| OCCc1cc(C2CCCN2c2ncccn2)n[nH]1 (stereo not drawn) | 5.56 |

| Structure (SMILES) | cytotoxicity at 10 µM [%] |
| --- | --- |
| NC(=O)CN1CCCC(Cc2ccc(N3CCOCC3)nn2)C1 (stereo not drawn) | 8.21 |
| CCCn1cc(CN2CCCC2c2cccc(-n3ccnc3)n2)cn1 (stereo not drawn) | -19.6 |
| Cc1noc(C)c1-c1cncc(C2CCCN2Cc2nccs2)n1 (stereo not drawn) | -14.2 |
| Cc1cc(N(C)C)nc(C2(C)CCCN2C(=O)c2ccccc2)n1 (stereo not drawn) | -27.4 |
| CN(C)Cc1ccnc(C2CCCN2Cc2cccc(F)c2F)n1 (stereo not drawn) | 2.22 |
| Cc1cc2cc(C(=O)N3C[C@H](O)[C@]4(CCCO4)C3)ccc2o1 | -10.9 |
| c1cnc(N2CCCC(c3cncc(-n4ccnc4)n3)C2)nc1 (stereo not drawn) | -11.8 |
| c1cnc(N2CCC(c3n[nH]c4ncccc34)C2)nc1 (stereo not drawn) | -4.47 |
| CC1(C(=O)NCc2cccc(C(F)(F)F)c2)CCOCC1 | 7.63 |
| Cc1ccc(-n2nc3n(c2=O)CCN(C(=O)c2ccc(Cl)cc2)C3)cc1 | 6.78 |
| CC(=O)N1CCCN(CCCSCc2ccccc2)CC1 | -4.53 |
| Cc1ccc(CNC(=O)CN(CCC(N)=O)c2ccc(F)cc2)cc1 | -2.62 |
| COc1ccc(CNC(=O)C(NC(=O)Cc2ccccc2)C(C)C)cn1 (stereo not drawn) | -0.943 |
| NC(=O)COc1ccc(C2NC(=O)CN2Cc2ccc(Br)cc2)cc1 (stereo not drawn) | -7.38 |
| COCCCC(=O)NCc1cccc(NC(N)=O)c1 | 0.808 |
| OCCN(Cc1cccnc1)c1ncc(Br)cn1 | 9.68 |
| CC(NC(=O)NCCC1=CCCCC1)c1nncn1C (stereo not drawn) | -11.7 |
| O=C(C1CCCO1)N1CCC(c2nc(-c3ccccc3)n[nH]2)CC1 (stereo not drawn) | -10.9 |
| CC1CN(c2ncnc3cccc(F)c23)CCO1 (stereo not drawn) | 16.1 |
| CC(CC(=O)NCCCn1cccn1)c1cccnc1 (stereo not drawn) | -1.66 |
| CCN(CC1CCCO1)C(=O)CSCC(=O)Nc1ccc(C)cc1 (stereo not drawn) | -1.69 |
| Cn1cc(-c2nc(CN3CCn4c(nnc4C4CC4)C3)cs2)cn1 | -1.07 |
| COCCC(C)NC(=O)N1CCC(n2ccc(C(F)(F)F)n2)CC1 (stereo not drawn) | -3.9 |

| Structure (SMILES) | cytotoxicity at 10 µM [%] |
| --- | --- |
| CCSc1cc(C(=O)NCC(C)(C)N(C)C)ccn1 | -13.4 |
| COCCOc1ccc(NC(=O)N2CCOC(C(N)=O)C2)cc1F (stereo not drawn) | -140 |
| COc1nc(C)ccc1CNC(=O)NC(C)(C)c1ncc(C)s1 | 14.7 |
| CC(C)Cn1cc(NC(=O)NCC2CCN(c3ccccc3)C2)cn1 (stereo not drawn) | 2.53 |
| Cn1nc2c(cc1=O)CN(Cc1ccc(-n3cccn3)cc1)CC2 | -141 |
| CCN(Cc1cccc(NC(=O)COCCOC)c1)C(C)=O | -136 |
| COc1ccccc1N1CCC(CNC(=O)N(C)Cc2ccco2)C1 (stereo not drawn) | -146 |
| CCCc1nnnn1Cc1cn2c(C)cccc2n1 | -8.51 |
| Cc1cc(CNC(=O)CCN2CCN(c3ccccn3)CC2)c(C)o1 | 1.71 |
| CN(Cc1cc(Cl)ccc1Cl)Cc1ncnn1C | -0.943 |
| CCn1cc(CNCCNc2ncc(Cl)cc2Cl)cn1 | -4.27 |
| CC(C(=O)Nc1cc(F)ccc1F)N1CCN(Cc2ncc[nH]2)CC1 (stereo not drawn) | -15.8 |
| CC(=O)c1ccc(Cl)c(Cl)c1OCC(=O)NC(C)C | -9.66 |
| Cc1cc(NC(=O)N(C)C2CCCN(c3ccccc3)C2=O)n(C)n1 (stereo not drawn) | 5.42 |
| Cc1cccc(CCC(=O)Nc2cccnc2N2CCC(O)CC2)c1 | -2.25 |
| CC(Nc1ccc(CN2CCCC2=O)cc1)C(=O)N(C)CCC#N (stereo not drawn) | 13.7 |
| Cc1ccc(NCc2ccco2)cc1N1CCOC1=O | -10.6 |
| CNC(=O)NCC(CO)Cc1ccccc1OC(F)(F)F (stereo not drawn) | 5.97 |
| CC(C)N(C)CCCNC(=O)c1cnc(-c2ccccc2)nc1 | -6.13 |
| CC(C)(C)OC(=O)N1CCCC[C@H]1C(=O)NCc1nccs1 | -9.39 |
| Cc1nc(C)n(C2CCCN(C(=O)CCCn3ccnc3)C2)n1 (stereo not drawn) | 2.24 |
| CS(=O)(=O)NCc1nnc2n1CCN(Cc1ccc(F)cc1)C2 | -72.7 |
| O=C(C1CCOC1)N1CCC2(CC1)CN(Cc1nccs1)CCO2 (stereo not drawn) | -75 |

| Structure (SMILES) | cytotoxicity at 10 µM [%] |
| --- | --- |
| Cc1ccc(C(=O)N2CCN(C)C3(CCC(=O)N(C)CC3)C2)c(F)c1 (stereo not drawn) | -1.68 |
| CCn1c(Cn2cncn2)nnc1C1CCN(C2CCOCC2)CC1 | 9.23 |
| CCCN(Cc1cccnc1)C(=O)C1CCS(=O)(=O)CC1 | -9.03 |
| CCc1nnc(NC(=O)c2ccc(C3CCCN3CC(C)C)s2)s1 (stereo not drawn) | 2.14 |
| Cc1nc(NC(=O)NC2CC(=O)N(C(C)C)C2)nn1C(C)C (stereo not drawn) | -1.55 |
| CC(=O)N1CCN(Cc2ccc3c(c2)OCCO3)CC(O)C1 (stereo not drawn) | 4.14 |
| Cc1cnccc1NCCNC(=O)[C@H]1CNC[C@H](C(=O)N2CCCC2)C1 | -124 |
| CC(=O)N1CCCn2nc(CNS(=O)(=O)N3CCC(C)CC3)cc2C1 | 9.91 |
| COc1ccc(-c2noc(Cn3cc(C)cn3)n2)c(OC)c1OC | -8.42 |
| CN(C)Cc1nc(C(=O)N2CCCC(COc3ccc(F)cc3)C2)cs1 (stereo not drawn) | -6.09 |
| COc1ccc2c(c1)CC(NCCCn1nc(C)nc1C)CC2 (stereo not drawn) | -3.27 |
| OCC1(O)CCCN(Cc2ccc(-c3cc[nH]n3)s2)CC1 (stereo not drawn) | -141 |
| CN(C)c1nccnc1N1CC[C@@]2(O)CCNC[C@H]2C1 | 7.12 |
| O=C(N[C@H]1CN(C2CCOCC2)C[C@@H]1C1CC1)c1ccon1 | 5.21 |
| OC1COCCN(Cc2cccc(N3CCOCC3)c2)C1 (stereo not drawn) | -12.6 |
| Cc1cc(N2CCC3(CCC(=O)N(CCCO)C3)CC2)nc(N(C)C)n1 | -0.116 |
| CCNc1ncc(C(=O)N(C)C(C)c2ccc3c(c2)OCCO3)cn1 (stereo not drawn) | -0.75 |
| O=C(O)c1cc(-c2cccs2)nc2c(Br)cnn12 | -9.24 |
| Cc1ccc(=O)n(CC2(O)CCN(Cc3cnc(C)nc3)CC2)n1 | 4.3 |
| Cc1cc(C)n(C2CCCN(C(=O)c3ccc4c(c3)COC4)C2)n1 (stereo not drawn) | -6.1 |
| Cc1cc(C)n(CC2CN(Cc3cc(C)on3)CCO2)n1 (stereo not drawn) | -9.71 |
| CCc1noc(CN2CCN(CCO)CC2)n1 | -6.13 |
| CN(CC(=O)N1CCC(C(O)c2ccccc2)CC1)c1cnccn1 (stereo not drawn) | -2.9 |

| Structure (SMILES) | cytotoxicity at 10 µM [%] |
| --- | --- |
| Fc1cccc(-c2nc(CN3CCn4c(nnc4C4CC4)C3)co2)c1 | 4.4 |
| Cc1ccc(NC2CCN(C(=O)c3cccc4ncccc34)CC2)nn1 | 7.51 |
| O=C(Cc1ccc(-n2cccn2)cc1)N1CCN2CCCCC2C1 (stereo not drawn) | 4.31 |
| CCc1noc(C(C)N2CCNCC2)n1 (stereo not drawn) | -3.46 |
| CC(NC(=O)c1cc(Br)c2c(c1)OCCO2)C(N)=O (stereo not drawn) | -1.06 |
| COc1c(C2CCCN2C(=O)c2cncnc2C)c(C)nn1C (stereo not drawn) | -6.19 |
| Cc1cnn(C2CCCN(C(=O)CCCOc3cccc(F)c3)C2)c1 (stereo not drawn) | 6.71 |
| CC(OCC(F)(F)F)C(=O)Nc1ccc(-n2cncn2)nc1 (stereo not drawn) | 3.44 |
| CCOc1ccccc1C1CCCN1 (stereo not drawn) | -14.1 |
| CN(C)S(=O)(=O)c1ccc(-c2nc(C#N)c(NC(C)(C)C)o2)o1 | -12.3 |
| c1cc2nccc(CC3CCCN(C4CCOCC4)CC3)c2cn1 (stereo not drawn) | -8.24 |
| CNC(=O)CN1CCOCC12CCN(C(=O)c1ccc(C)cc1)CC2 | -87.6 |
| Cn1nnc2c1CCN(Cc1nccs1)C2COCc1ccccc1 (stereo not drawn) | -2.01 |
| Cc1ncsc1CN1C[C@@H](OCc2ccncc2)[C@H]2OCCC[C@H]21 | -148 |
| c1cc(CN2C[C@@H]3OCCN(CCN4CCCC4)[C@@H]3C2)co1 | 6.13 |
| CN(C)[C@@H]1CCN(C(=O)Cc2ccc(F)cc2)[C@H]1Cc1ccncc1 | -84.7 |
| COCC1CN(C(=O)Cc2ccccn2)Cc2c1cnn2CC1CC1 (stereo not drawn) | -69.1 |
| c1cc(CNCc2ccc(Cn3cncn3)cc2)c2c(c1)OCCO2 | 0.585 |
| CN(C)CCN1CCO[C@@H]2CN(C(=O)c3cccs3)CC[C@@H]2C1 | 1.34 |
| Cc1nc(CN2CCc3ncnc(C4CC4)c3CC2)cs1 | -81.9 |
| c1cnc(N2C[C@H]3CC[C@@H](C2)N(Cc2ccsc2)C3)nc1 | 1.2 |
